Data set [1] deals with MOLM-13. Nature of the data set: Induction of apoptosis in human MOLM-13 cells assessed as early apoptotic cells at 10 uM incubated for 48 hrs by Annexin V-FITC/PI staining based flow cytometric analysis (reference value: 4.10%). Type of data set: functional. (A flow cytometer gives signals particle by particle.)
Data set [2] has as its system MOLM-13. As to the kind of experiment: Cell cycle arrest in human MOLM-13 cells assessed as accumulation of G0/G1 phase cells at 10 uM incubated for 24 hrs by RNase A/PI staining based flow cytometry analysis (reference value: 38.14%). Type of data set: functional.
Another data set has as its system A549. Nature of the data set: Antiproliferative activity against human A549 cells assessed as cell growth inhibition at 10 uM incubated for 48 hrs by CCK8 assay relative to control. Type of data set: functional. The settings on record: read-out: GI. In a few lines:
(§1)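 Single-concentration screen of six cancer cell lines. Cells were exposed to 10 μM compound and growth was measured by CCK-8 assay. Results are reported as inhibition rate at 10 μM.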

The test system of data set [3] is MOLM-13. Nature of the data set: Antiproliferative activity against human MOLM-13 cells assessed as inhibition of cell growth incubated for 48 hrs by CCK8 assay. Type of data set: functional, cell-based. The settings on record: MOLM-13, 48 h. The essentials: (§2)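 CCK-8 growth-inhibition assay in the malignant haematological lines MOLM-13, NB4 and Jeko-1 and in normal PBMC. Cells were treated across a range of doses and IC50 taken as the half-maximal growth-inhibitory concentration. Data are mean ± SD of triplicate samples, and experiments were repeated at least three times.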
On the technique in general: Tetrazolium assays rely on reduction of a dye to a coloured formazan, in cell work by metabolically active cells.

For data set [4], the system named is JeKo-1. Nature of the data set: Antiproliferative activity against human JeKo-1 cells assessed as cell growth inhibition at 10 uM incubated for 48 hrs by CCK8 assay relative to control. Type of data set: functional. The settings on record: read-out: GI. The essentials:
as §1

Data set [5] relates to MOLM-13. As to the kind of experiment: Antiproliferative activity against human MOLM-13 cells assessed as cell growth inhibition at 10 uM incubated for 48 hrs by CCK8 assay relative to control. Type of data set: functional. The settings on record: read-out: GI. In a few lines:
as §1

Data set [6] concerns MOLM-13. As to the kind of experiment: Cell cycle arrest in human MOLM-13 cells assessed as accumulation of G2/M phase cells at 10 uM incubated for 24 hrs by RNase A/PI staining based flow cytometry analysis (reference value: 11.74%). Type of data set: functional.
The subject of data set [7] is MOLM-13. Nature of the data set: Induction of apoptosis in human MOLM-13 cells assessed as viable cells at 10 uM incubated for 48 hrs by Annexin V-FITC/PI staining based flow cytometric analysis (reference value: 92.24%). The settings on record: read-out: Activity. Type of data set: functional.
Data set [8] relates to NB-4. As to the kind of experiment: Antiproliferative activity against human NB4 cells assessed as inhibition of cell growth incubated for 48 hrs by CCK8 assay. Type of data set: functional, cell-based. The settings on record: NB-4, 48 h. In a few lines: as §2
Data set [9] deals with HeLa. As to the kind of experiment: Antiproliferative activity against human HeLa cells assessed as cell growth inhibition at 10 uM incubated for 48 hrs by CCK8 assay relative to control. Type of data set: functional. The settings on record: read-out: GI. The essentials: as §1
Data set [10] has as its system JeKo-1. As to the kind of experiment: Antiproliferative activity against human JeKo-1 cells assessed as inhibition of cell growth incubated for 48 hrs by CCK8 assay. Type of data set: functional, cell-based. The settings on record: JeKo-1, 48 h. The essentials:
as §2

Data set [11] deals with MOLM-13. Nature of the data set: Induction of apoptosis in human MOLM-13 cells assessed as necrotic cells at 10 uM incubated for 48 hrs by Annexin V-FITC/PI staining based flow cytometric analysis (reference value: 0.48%). Type of data set: functional.
The subject of data set [12] is MOLM-13. As to the kind of experiment: Cell cycle arrest in human MOLM-13 cells assessed as accumulation of S phase cells at 10 uM incubated for 24 hrs by RNase A/PI staining based flow cytometry analysis (reference value: 50.12%). Type of data set: functional.
The test system of the next data set is U-251. As to the kind of experiment: Antiproliferative activity against human U-251 cells assessed as cell growth inhibition at 10 uM incubated for 48 hrs by CCK8 assay relative to control. The settings on record: read-out: GI. Type of data set: functional. The essentials:
as §1

In data set [13] the test system is NB-4. Nature of the data set: Antiproliferative activity against human NB4 cells assessed as cell growth inhibition at 10 uM incubated for 48 hrs by CCK8 assay relative to control. The settings on record: read-out: GI. Type of data set: functional. In a few lines: as §1
In data set [14] the test system is MOLM-13. Nature of the data set: Induction of apoptosis in human MOLM-13 cells assessed as late apoptotic cells at 10 uM incubated for 48 hrs by Annexin V-FITC/PI staining based flow cytometric analysis (reference value: 3.17%). Type of data set: functional.
The subject of data set [15] is MOLM-13. Nature of the data set: Induction of apoptosis in human MOLM-13 cells assessed as viable cells at 2.5 uM incubated for 48 hrs by Annexin V-FITC/PI staining based flow cytometric analysis (reference value: 92.24%). Type of data set: functional. The settings on record: read-out: Activity.
For a further data set, the system named is PBMC. As to the kind of experiment: Cytotoxicity against human PBMC assessed as reduction in cell viability incubated for 48 hrs by CCK8 assay. Type of data set: toxicity, cell-based. In a few lines:
as §2

Data set [16] relates to MOLM-13. As to the kind of experiment: Cell cycle arrest in human MOLM-13 cells assessed as accumulation of G0/G1 phase cells at 5 uM incubated for 24 hrs by RNase A/PI staining based flow cytometry analysis (reference value: 38.14%). Type of data set: functional.
Data set [17] has as its system MOLM-13. Nature of the data set: Induction of apoptosis in human MOLM-13 cells assessed as early apoptotic cells at 5 uM incubated for 48 hrs by Annexin V-FITC/PI staining based flow cytometric analysis (reference value: 4.10%). Type of data set: functional.
Data set [18] has as its system MOLM-13. As to the kind of experiment: Induction of apoptosis in human MOLM-13 cells assessed as necrotic cells at 5 uM incubated for 48 hrs by Annexin V-FITC/PI staining based flow cytometric analysis (reference value: 0.48%). Type of data set: functional.
Data set [19] relates to MOLM-13. Nature of the data set: Induction of apoptosis in human MOLM-13 cells assessed as late apoptotic cells at 2.5 uM incubated for 48 hrs by Annexin V-FITC/PI staining based flow cytometric analysis (reference value: 3.17%). Type of data set: functional.
Data set [20] relates to MOLM-13. Nature of the data set: Induction of apoptosis in human MOLM-13 cells assessed as viable cells at 5 uM incubated for 48 hrs by Annexin V-FITC/PI staining based flow cytometric analysis (reference value: 92.24%). The settings on record: read-out: Activity. Type of data set: functional.
In data set [21] the test system is MOLM-13. Nature of the data set: Induction of apoptosis in human MOLM-13 cells assessed as late apoptotic cells at 5 uM incubated for 48 hrs by Annexin V-FITC/PI staining based flow cytometric analysis (reference value: 3.17%). Type of data set: functional.
For data set [22], the system named is MOLM-13. Nature of the data set: Cell cycle arrest in human MOLM-13 cells assessed as accumulation of G0/G1 phase cells at 2.5 uM incubated for 24 hrs by RNase A/PI staining based flow cytometry analysis (reference value: 38.14%). Type of data set: functional.
Data set [23] has as its system MOLM-13. As to the kind of experiment: Cell cycle arrest in human MOLM-13 cells assessed as accumulation of G2/M phase cells at 2.5 uM incubated for 24 hrs by RNase A/PI staining based flow cytometry analysis (reference value: 11.74%). Type of data set: functional.
Data set [24] relates to MOLM-13. As to the kind of experiment: Induction of apoptosis in human MOLM-13 cells assessed as necrotic cells at 2.5 uM incubated for 48 hrs by Annexin V-FITC/PI staining based flow cytometric analysis (reference value: 0.48%). Type of data set: functional.
Data set [25] deals with MOLM-13. Nature of the data set: Induction of apoptosis in human MOLM-13 cells assessed as early apoptotic cells at 2.5 uM incubated for 48 hrs by Annexin V-FITC/PI staining based flow cytometric analysis (reference value: 4.10%). Type of data set: functional.
In data set [26] the test system is MOLM-13. Nature of the data set: Cell cycle arrest in human MOLM-13 cells assessed as accumulation of G2/M phase cells at 5 uM incubated for 24 hrs by RNase A/PI staining based flow cytometry analysis (reference value: 11.74%). Type of data set: functional.
For data set [27], the system named is MOLM-13. Nature of the data set: Cell cycle arrest in human MOLM-13 cells assessed as accumulation of S phase cells at 2.5 uM incubated for 24 hrs by RNase A/PI staining based flow cytometry analysis (reference value: 50.12%). Type of data set: functional.
The test system of data set [28] is MOLM-13. As to the kind of experiment: Cell cycle arrest in human MOLM-13 cells assessed as accumulation of S phase cells at 5 uM incubated for 24 hrs by RNase A/PI staining based flow cytometry analysis (reference value: 50.12%). Type of data set: functional.
The subject of another data set is MCF7. As to the kind of experiment: Antiproliferative activity against human MCF7 cells assessed as inhibition of cell proliferation. Type of data set: functional, cell-based.
Data set [29] can be described thus: Antiproliferative activity against Renal 1983 cells (unknown origin) assessed as inhibition of cell proliferation. Type of data set: functional, cell-based. The settings on record: Renal 1983 cell.
For data set [30], the system named is HeLa. As to the kind of experiment: Antiproliferative activity against human HeLa cells assessed as inhibition of cell proliferation. Type of data set: functional, cell-based.

Results on three compounds are retold here after ChEMBL document CHEMBL5357072, “Structural Modification of Noscapine via Photoredox/Nickel Dual Catalysis for the Discovery of S-Phase Arresting Agents” (ACS Med Chem Lett, 2024).

Broadly, the IC50 is the midpoint of a concentration-inhibition curve. Take `COc1ccc2c(c1OC)C(=O)O[C@@H]2[C@H]1c2c(c(Br)c3c(c2OC)OCO3)CCN1C`: the Activity with MOLM-13 [1] is on record as 10.63%; in the data set with MOLM-13 [2], 32.96%; with MOLM-13 [6], 36.44%; with MOLM-13 [11], 0.69%; in the data set on MOLM-13 [12] it was 30.6%; with MOLM-13 [14], 10.56%. Further, the inhibition of growth at 10 µM was 15.9% with A549; 48.9% in the data set on JeKo-1 [4]; 41.9% in the data set on MOLM-13 [5]; 28.1% with HeLa [9]; < 5% with U-251; 38.3% in the data set with NB-4 [13]. Further, the IC50 in the data set with MOLM-13 [3] stood at 15.3 µM; with NB-4 [8], 16.3 µM; in the data set on JeKo-1 [10], 11.5 µM. The viability at 10 µM with MOLM-13 [7] worked out at 78.1%.

As for `COc1ccc2c(c1OC)C(=O)O[C@@H]2[C@H]1c2c(c(CC3CN(C(=O)OCc4ccccc4)C3)c3c(c2OC)OCO3)CCN1C(=O)OC(C)(C)C`, the viability at 2.5 µM in the data set with MOLM-13 [15] stood at 90.1%. Also, the Activity result is recorded as “Non-Toxic” with PBMC; 19.67% in the data set with MOLM-13 [1]; 12.45% with MOLM-13 [2]; 16.37% in the data set on MOLM-13 [16]; 16.95% in the data set with MOLM-13 [17]; 2.41% with MOLM-13 [18]. The Activity in the data set with MOLM-13 [19] was 4.35%; with MOLM-13 [6] it was 5.11%; in the data set on MOLM-13 [21], 18.62%; in the data set on MOLM-13 [22] it was 36.94%; with MOLM-13 [23] it was 16.36%; with MOLM-13 [11] it was 3.2%. Further, the Activity in the data set on MOLM-13 [12] was determined as 82.44%; with MOLM-13 [24] it was 0.52%; in the data set on MOLM-13 [25], 5.01%; in the data set with MOLM-13 [26], 9.96%; with MOLM-13 [27], 46.7%; in the data set on MOLM-13 [28], 73.67%. The Activity with MOLM-13 [14] stood at 23.68%. For the same compound, the inhibition of growth at 10 µM in the data set on A549 stood at 57%; in the data set on JeKo-1 [4], 74.3%; in the data set on MOLM-13 [5], 79.8%; in the data set with HeLa [9], 62.7%; with U-251, 37.1%; with NB-4 [13] it was 60.5%. Also, the results for the concentration for half-maximal inhibition (IC50) with MOLM-13 [3], in the data set with NB-4 [8] and in the data set on JeKo-1 [10] were 3.12 µM, 5.25 µM and 3.39 µM, respectively. Also, in the data set with MOLM-13 [7], the viability at 10 µM turned out to be 53.5%. Further, the viability at 5 µM with MOLM-13 [20] is 62%.

Take `COc1ccc2c(c1OC)C(=O)O[C@@H]2[C@H]1c2c(cc3c(c2OC)OCO3)CCN1C` [NOSCAPINE]: the Activity was 6.9% with MOLM-13 [1]; 25.66% with MOLM-13 [2]; 13.8% in the data set on MOLM-13 [6]; 1.71% with MOLM-13 [11]; 60.54% with MOLM-13 [12]; 8.44% in the data set with MOLM-13 [14]. For the same compound, the inhibition of growth at 10 µM in the data set with A549 is < 5%; in the data set on JeKo-1 [4], < 5%; in the data set with MOLM-13 [5], 19%; in the data set with HeLa [9], < 5%; with U-251, < 5%; in the data set on NB-4 [13], 26.7%. Further, the IC50 was 42 µM with MCF7; > 20 µM with MOLM-13 [3]; > 20 µM in the data set with NB-4 [8]; > 20 µM in the data set with JeKo-1 [10]; 39 µM in [29]; 25 µM in the data set on HeLa [30]. In addition, the viability at 10 µM with MOLM-13 [7] is 83%.
